# Calls of active or inactive are those of the source. The calls are words filed in the database; no cut-off is given here.
# Columns and labels:
# [1] = Half life of the compound in citrate buffer at pH 6
# [2] = Drug degradation assessed as 5-bromofuran-2-carbaldehyde formation at 100 uM by HPLC-UV analysis in absence of MurA; assay type: physicochemical
# How it was run: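 Test compound (100 µM) was held under standard MurA assay buffer conditions without enzyme, then stopped at several time points. HPLC-UV used a C18 column, 37 °C, and a 0.1% TFA water/acetonitrile gradient. Aldehyde formation was followed at 290 nm.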
# [3] = tested on: UDP-N-acetylglucosamine 1-carboxyvinyltransferase (Escherichia coli K-12), P0A749 [C115D]; test: Inhibition of Escherichia coli MurA C115D mutant expressed in Escherichia coli BL21(lambdaDE3) using UNAG and PEP as substrate at 50 to 500 uM incubated for 30 mins by 2,2'-dithiopyridine based spectrophotometric analysis
# How it was run: (§1)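 MurA (wild-type or C115D) was incubated with test compound at an equimolar ratio or 10-fold excess in 50 mM Tris pH 7.8 at room temperature for 30 min. 2,2'-Dithiodipyridine was then added in 0.5 M citrate pH 4 with 6 M urea for 30 min and quenched with 4% TFA. 2-Thiopyridone was measured by HPLC at 342 nm against a compound-free control.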
# [4] = molecular target: UDP-N-acetylglucosamine 1-carboxyvinyltransferase (Escherichia coli K-12, UniProt P0A749, C115D); test: Inhibition of Escherichia coli MurA C115D mutant expressed in Escherichia coli BL21(lambdaDE3) using UNAG and PEP as substrate incubated for 10 mins prior to PEP addition measured after 60 mins by spectrophotometric analysis; conditions: read-out: IC50
# [5] = Cytotoxicity against human SW707 cells after 72 hrs by crystal violet staining method; assay type: ADME, cell-based; conditions: SW707, 72 h
# HaCaT = test: Cytotoxicity against human HaCaT cells after 72 hrs by crystal violet staining method; assay type: ADME, cell-based
# [6] = Induction of GSSG formation in citrate buffer at 100 uM by RP-LC/MS analysis
# [7] = Cytotoxicity against human Flow 2002 cells after 72 hrs by crystal violet staining method; assay type: ADME, cell-based; conditions: Flow 2002, 72 h
# [8] = Cytotoxicity against human lymphoblastoid cells assessed as cell vaibility at 3.4 uM; assay type: cell-based; conditions: read-out: Activity
# Calu-6 = test: Cytotoxicity against human Calu6 cells after 72 hrs by crystal violet staining method; assay type: ADME, cell-based; conditions: Calu-6, 72 h
# [9] = molecular target: Prothrombin (Homo sapiens) (UniProt P00734); conditions: at 25 µM
# [10] = molecular target: Methionine aminopeptidase 2 (Homo sapiens) (UniProt P50579); conditions: at 10 µM
# Dengue virus = conditions: at 50 µM
# Pseudomonas aeruginosa = test: microbe, parasite or virus in culture; assay type: functional; conditions: ATCC 27853
# Staphylococcus aureus [11] = test: microbe, parasite or virus in culture; assay type: functional; conditions: ATCC 25923
# [12] = Half life of the compound in Muller-Hinton medium at 100 uM at pH 7.2; assay type: physicochemical
# How it was run: (§2)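 Compound (100 µM) was dissolved in Müller-Hinton medium (pH 7.2, or adjusted to pH 5.8) and aliquots were injected onto HPLC at different time points. Parent disappearance was read at 390 nm. Half-life came from a first-order plot of log peak area versus time, t1/2 = ln2/kobs.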
# [13] = Drug degradation in Muller-Hinton medium assessed as disappearance of parent compound at 100 uM at pH 7.2 by HPLC-UV analysis; assay type: physicochemical; conditions: buffer, pH 7.2, 100 µM; TDE = time-dependent effect; how it was run: as §2
# [14] = Half life of the compound in Muller-Hinton medium at 100 uM at pH 5.8; assay type: physicochemical; how it was run: as §2
# [15] = molecular target: T1, UDP-N-acetylglucosamine 1-carboxyvinyltransferase (Escherichia coli K-12, UniProt P0A749); test: Inhibition of Escherichia coli MurA expressed in Escherichia coli BL21(lambdaDE3) using UNAG and PEP as substrate incubated for 10 mins prior to PEP addition measured after 60 mins by spectrophotometric analysis; conditions: read-out: IC50
# A-431 = test: Cytotoxicity against human A431 cells after 72 hrs by crystal violet staining method; assay type: ADME, cell-based; conditions: A-431, 72 h
# Staphylococcus aureus [16] = test: microbe, parasite or virus in culture; assay type: functional; conditions: NCTC 10442
# [17] = molecular target: UDP-N-acetylglucosamine 1-carboxyvinyltransferase (Escherichia coli K-12) (UniProt P0A749); test: Inhibition of Escherichia coli MurA expressed in Escherichia coli BL21(lambdaDE3) using UNAG and PEP as substrate at 50 to 500 uM incubated for 30 mins by 2,2'-dithiopyridine based spectrophotometric analysis; how it was run: as §1
# [18] = Half life of the compound in tris buffer at pH 7.8
# CAPAN-1 = test: Cytotoxicity against human Capan1 cells after 72 hrs by crystal violet staining method; assay type: ADME, cell-based; conditions: CAPAN-1, 72 h
# MeWo = test: Cytotoxicity against human MeWo cells after 72 hrs by crystal violet staining method; assay type: ADME, cell-based
# [19] = Inhibition of Pseudomonas aeruginosa MurA expressed in Escherichia coli BL21(lambdaDE3) using UNAG and PEP as substrate incubated for 10 mins prior to PEP addition measured after 60 mins by spectrophotometric analysis; conditions: read-out: IC50
# [20] = Inhibition of Staphylococcus aureus MurA2 expressed in Escherichia coli BL21(lambdaDE3) using UNAG and PEP as substrate incubated for 10 mins prior to PEP addition measured after 60 mins by spectrophotometric analysis; conditions: read-out: IC50
# Escherichia coli [21] = test: microbe, parasite or virus in culture; assay type: functional; conditions: ATCC 25922
# [22] = molecular target: UDP-N-acetylglucosamine 1-carboxyvinyltransferase (Escherichia coli K-12) (UniProt P0A749); test: Irreversible inhibition of Escherichia coli MurA expressed in Escherichia coli BL21(lambdaDE3) using UNAG and PEP as substrate at 1.25 uM incubated up to 80 min prior to PEP addition measured after 60 mins by spectrophotometric analysis; conditions: TDE = time-dependent effect
# How it was run: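 Phosphate-release MurA assay: 12 nM E. coli MurA, 250 µM UNAG, 125 µM PEP, 25 mM Tris pH 7.8, 0.1% BSA, 37 °C. The pre-incubation period of inhibitor with enzyme was varied before PEP addition. Reaction ran 60 min, was stopped with malachite green reagent, and read at 620 nm.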
# [23] = molecular target: T1, UDP-N-acetylglucosamine 1-carboxyvinyltransferase; test: Induction of Escherichia coli MurA-mediated 2-bromo-5-(2-nitrovinyl)furan formation assessed as enzyme-(R)-methyl 3-mercapto-2-(6-methoxy-2-oxo-2H-chromene-3-carboxamido)propanoate adduct level at 200 to 300 uM after 1 hr by SDS-PAGE analysis
# How it was run: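 E. coli MurA was incubated with the fluorescent coumarin cysteine thiol, with or without test compound. After 1 h, aliquots were quenched in non-reducing Laemmli buffer (one sample in reducing buffer), heated to 95 °C for 3 min and run on 12% SDS-PAGE. Protein-bound fluorophore was imaged at 365 nm excitation.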
# [24] = Induction of GSH-adduct formation in citrate buffer at100 uM by RP-LC/MS analysis; conditions: 100 µM
# Ca-Ski = test: Cytotoxicity against human CaSki cells after 72 hrs by crystal violet staining method; assay type: ADME, cell-based
# [25] = molecular target: UDP-N-acetylglucosamine 1-carboxyvinyltransferase (Escherichia coli K-12) (UniProt P0A749); test: Inhibition of Escherichia coli MurA expressed in Escherichia coli BL21(lambdaDE3) using UNAG and PEP as substrate at 5 uM incubated for 10 mins […] measured after 60 mins by spectrophotometric analysis
# How it was run: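 MurA (12 nM) was pre-incubated with UNAG and inhibitor for 10 min at 37 °C, and the reaction was started with PEP. Final conditions: UNAG 250 µM, PEP 125 µM, 25 mM Tris pH 7.8, 0.1% BSA, 1% DMSO. After 60 min at 37 °C, malachite green/molybdate reagent was added and phosphate was read at 620 nm after 10 min. Run in triplicate.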
# [26] = Prodrug activation in citrate buffer assessed as debromination at 100 uM at pH 6 in presence of GSH; assay type: physicochemical; conditions: pH 6, 100 µM
# How it was run: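 Inhibitor and glutathione, each at 100 µM final, in 50 mM sodium citrate pH 6.0. Aliquots were withdrawn every 30 s for 3 min and at 4 and 5 min, quenched, and analysed by reversed-phase HPLC-UV.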
# [27] = molecular target: Methionine aminopeptidase 1 (Homo sapiens) (UniProt P53582); conditions: at 10 µM
# Escherichia coli [28] = conditions: at 10 µM
# UDP-N-acetylglucosamine 1-carboxyvinyltransferase (Escherichia coli K-12), sequence (P0A749 whole entry): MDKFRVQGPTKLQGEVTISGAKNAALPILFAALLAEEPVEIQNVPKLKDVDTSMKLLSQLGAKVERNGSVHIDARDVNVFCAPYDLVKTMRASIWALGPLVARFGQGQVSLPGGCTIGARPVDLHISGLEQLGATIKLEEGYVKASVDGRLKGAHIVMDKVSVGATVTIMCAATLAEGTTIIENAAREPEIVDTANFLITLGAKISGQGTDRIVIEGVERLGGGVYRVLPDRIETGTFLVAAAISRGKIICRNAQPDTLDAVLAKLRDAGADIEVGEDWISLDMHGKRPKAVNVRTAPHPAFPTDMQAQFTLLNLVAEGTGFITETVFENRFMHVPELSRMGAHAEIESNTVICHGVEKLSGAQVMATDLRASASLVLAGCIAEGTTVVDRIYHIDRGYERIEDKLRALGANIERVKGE
# T1 sequence (P0A749 whole entry): as above
# UDP-N-acetylglucosamine 1-carboxyvinyltransferase (Escherichia coli K-12, UniProt P0A749, C115D), sequence (P0A749 whole entry C115D): as the sequence (P0A749 whole entry) above, with C115D counted along it
# UDP-N-acetylglucosamine 1-carboxyvinyltransferase (Escherichia coli K-12), P0A749 [C115D], sequence (P0A749 whole entry C115D): as the sequence (P0A749 whole entry) above, with C115D counted along it
# Methionine aminopeptidase 2 (Homo sapiens), sequence (P50579 2-478 limits assumed): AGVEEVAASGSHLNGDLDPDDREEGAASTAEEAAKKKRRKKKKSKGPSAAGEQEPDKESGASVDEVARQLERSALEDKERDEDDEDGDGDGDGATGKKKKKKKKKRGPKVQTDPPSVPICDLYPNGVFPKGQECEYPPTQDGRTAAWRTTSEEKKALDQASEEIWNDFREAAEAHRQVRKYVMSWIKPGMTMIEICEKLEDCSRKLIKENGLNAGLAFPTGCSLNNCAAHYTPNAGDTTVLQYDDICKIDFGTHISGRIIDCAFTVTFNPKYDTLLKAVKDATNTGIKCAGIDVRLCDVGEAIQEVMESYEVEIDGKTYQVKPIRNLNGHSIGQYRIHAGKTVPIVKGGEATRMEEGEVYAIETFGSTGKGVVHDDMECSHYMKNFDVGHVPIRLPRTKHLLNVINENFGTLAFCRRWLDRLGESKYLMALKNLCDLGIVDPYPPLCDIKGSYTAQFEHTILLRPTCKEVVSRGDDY
smiles,measurement,setting,value
O=[N+]([O-])/C(Br)=C/c1ccc(Br)o1,half-life,[1],360 min
same,Stability,[2],Unstable
same,inhibition,[3],Active
same,IC50,[4],18.7 µM
same,IC50,[5],47 µM
same,IC50,HaCaT,33 µM
same,Activity,[6],Not Active
same,IC50,[7],9 µM
same,viability at 3.4 µM,[8],> 70%
same,IC50,Calu-6,10 µM
same,inhibition,[9],8%
same,inhibition,[10],13%
same,inhibition,Dengue virus,12%
same,MIC,Pseudomonas aeruginosa,2 µg/mL
same,MIC,Staphylococcus aureus [11],4 µg/mL
same,half-life at 100 µM,[12],8 min
same,Drug degradation,[13],tde
same,half-life at 100 µM,[14],60 min
same,IC50,[15],2.8 µM
same,IC50,A-431,24 µM
same,MIC,Staphylococcus aureus [16],4 µg/mL
same,inhibition,[17],Active
same,half-life,[18],30 min
same,IC50,CAPAN-1,36 µM
same,IC50,MeWo,43 µM
same,IC50,[19],2.8 µM
same,IC50,[20],3.9 µM
same,MIC,Escherichia coli [21],4 µg/mL
same,inhibition,[22],tde
same,Drug metabolism,[23],Active
same,Activity,[24],Not Active
same,IC50,Ca-Ski,50 µM
same,inhibition,[25],Active
same,Drug metabolism,[26],Active
same,inhibition,[27],inactive
same,inhibition,Escherichia coli [28],85%
